What was measured:
[1] = molecular target: T1, Advanced glycosylation end product-specific receptor (Homo sapiens, UniProt Q15109); assay: Antagonist activity at human biotinylated RAGE assessed as inhibition of amyloid beta binding at 10 uM after 60 mins by ELISA
How it was run: (§1)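 Biotinylated protein with Aβ in BSA-containing buffer incubated on a streptavidin-coated plate for 60 min at ambient temperature, then washed with TBS-T. Bound Aβ detected with HRP-conjugated 4G8 antibody (1:1000, TBS-T with 2.5% BSA) for 60 min at ambient temperature. Developed with TMB, stopped with sulfuric acid, absorbance read at 450 nm.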

[2] = molecular target: T1, Advanced glycosylation end product-specific receptor; assay: Antagonist activity at RAGE transfected in CHO cells assessed as inhibition of amyloid beta 42-induced NFkappaB activation at 1 uM after 18 hrs by luciferase reporter gene assay; type: functional, cell-based
How it was run: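 CHO-NF-κB-luciferase cells at 20,000 cells/well in Opti-MEM, incubated overnight, then treated with compound (1 µM) for 18 h at 37 °C with or without 5 µM Aβ42. Cells lysed in passive lysis buffer, lysate mixed with luciferase substrate, relative light units read on a luminometer.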

[3] = molecular target: T1, Advanced glycosylation end product-specific receptor; assay: Antagonist activity at human biotinylated RAGE assessed as inhibition of amyloid beta binding after 60 mins by ELISA; how it was run: as §1
[4] = molecular target: Advanced glycosylation end product-specific receptor (Mus musculus) (UniProt Q62151); assay: Antagonist activity at RAGE overexpressed in mouse bEND.3 cells assessed as inhibition of FITC-amyloid beta 42 transport across blood-brain barrier at 10 uM by fluorescence assay; type: functional, cell-based
Advanced glycosylation end product-specific receptor (Mus musculus), sequence (Q62151 whole entry): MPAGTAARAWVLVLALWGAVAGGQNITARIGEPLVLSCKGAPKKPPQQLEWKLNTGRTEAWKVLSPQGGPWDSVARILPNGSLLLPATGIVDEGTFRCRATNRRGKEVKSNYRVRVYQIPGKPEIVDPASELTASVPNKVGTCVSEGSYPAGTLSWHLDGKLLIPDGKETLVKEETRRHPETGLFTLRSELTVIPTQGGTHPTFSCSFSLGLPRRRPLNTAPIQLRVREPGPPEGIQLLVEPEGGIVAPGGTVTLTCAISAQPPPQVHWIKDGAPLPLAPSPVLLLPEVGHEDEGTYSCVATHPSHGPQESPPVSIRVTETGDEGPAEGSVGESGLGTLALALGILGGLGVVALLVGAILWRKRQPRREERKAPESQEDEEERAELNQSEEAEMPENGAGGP
How it was run: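 RAGE-overexpressing bEND.3 cells grown 3–4 days to confluence on inserts to form a tight-junction barrier; TEER taken as resistance minus blank-insert resistance, times insert area. Aβ transport across the monolayer measured with compound at 10 µM; reported as % inhibition.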

T1 sequence (Q15109 whole entry): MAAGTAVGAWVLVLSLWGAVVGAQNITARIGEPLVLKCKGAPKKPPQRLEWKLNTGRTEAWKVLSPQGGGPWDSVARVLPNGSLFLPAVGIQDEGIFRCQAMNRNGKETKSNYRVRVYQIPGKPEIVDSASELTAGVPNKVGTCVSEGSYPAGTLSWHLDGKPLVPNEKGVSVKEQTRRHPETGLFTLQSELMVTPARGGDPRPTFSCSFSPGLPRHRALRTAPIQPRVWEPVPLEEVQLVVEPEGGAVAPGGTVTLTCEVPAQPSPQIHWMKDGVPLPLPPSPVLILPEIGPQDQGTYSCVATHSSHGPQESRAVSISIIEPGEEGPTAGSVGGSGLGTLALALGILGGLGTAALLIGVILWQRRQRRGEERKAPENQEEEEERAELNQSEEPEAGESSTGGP

| inhibition [1] | inhibition [2] | IC50 [3] | inhibition [4] | Structure (SMILES) |
| --- | --- | --- | --- | --- |
| 40.6% |  |  |  | CCCCc1sc(-c2ccc(OCCCN3CCOCC3)cc2)nc1-c1ccc(Oc2ccc(Cl)cc2)cc1 |
| 59.2% | 11.7% | 1840 nM | 64.3% | CCCCc1sc(-c2ccc(OCCCN3CCCCC3)cc2)nc1-c1ccc(Oc2ccc(Cl)cc2)cc1 |
| 58% | 3% | 660 nM | 77.5% | CCCCc1sc(-c2ccc(OCC3CCCN(CC)C3)cc2)nc1-c1ccc(Oc2ccc(Cl)cc2)cc1 (stereo unspecified) |
| 55.9% |  | 1910 nM | 68.3% | CCCCc1sc(-c2ccc(Oc3ccc(Cl)cc3)cc2)nc1-c1ccc(OCC2CCCN(CC)C2)cc1 (stereo unspecified) |
| 49.6% |  |  |  | CCCCc1nc(-c2ccc(OCCCN(CC)CC)cc2)sc1-c1ccc(Oc2ccc(Cl)cc2)cc1 |
| 47.7% |  |  |  | CCCCc1nc(-c2ccc(OCC3CCCN(CC)C3)cc2)sc1-c1ccc(Oc2ccc(Cl)cc2)cc1 (stereo unspecified) |
| 2.4% |  |  |  | CCCCc1sc(-c2ccc(Oc3ccc(Cl)cc3)cc2)nc1-c1ccc(OCc2ccccc2)cc1 |
| 22.9% |  |  |  | CCCCc1sc(-c2ccc(OCCN3CCOCC3)cc2)nc1-c1ccc(Oc2ccc(Cl)cc2)cc1 |
| 60.2% |  | 5590 nM |  | CCCCc1sc(NC(=O)c2ccc(OCCCN(CC)CC)cc2)nc1-c1ccc(Oc2ccc(Cl)cc2)cc1 |
| 46.2% |  |  |  | CCCCc1sc(-c2ccc(OCCCN(C)C)cc2)nc1-c1ccc(Oc2ccc(Cl)cc2)cc1 |
| 60.1% | 13.5% | 1040 nM | 55.3% | CCCCc1sc(-c2ccc(OCCN3CCCCC3)cc2)nc1-c1ccc(Oc2ccc(Cl)cc2)cc1 |
| 64.2% | 2.5% | 910 nM | 39.5% | CCCCc1sc(-c2ccc(OCCN3CCCC3)cc2)nc1-c1ccc(Oc2ccc(Cl)cc2)cc1 |
| 51.8% | 2.1% | 3180 nM | 66.6% | CCCCc1sc(-c2ccc(OCCN(C)C)cc2)nc1-c1ccc(Oc2ccc(Cl)cc2)cc1 |
| 57.1% | 10.3% | 2010 nM | 63.5% | CCCCc1nc(-c2ccc(Oc3ccc(Cl)cc3)cc2)sc1-c1ccc(OCCCN(CC)CC)cc1 |
| 54.7% | 17.2% | 1210 nM | 68.6% | CCCCc1sc(-c2ccc(OCCN3CCN(C)CC3)cc2)nc1-c1ccc(Oc2ccc(Cl)cc2)cc1 |
| 57% |  | 1120 nM | 71.7% | CCCCc1sc(-c2ccc(Oc3ccc(Cl)cc3)cc2)nc1-c1ccc(OCCCN(CC)CC)cc1 |
| 48.1% |  |  |  | CCCCc1sc(C(=O)Nc2ccc(OCCCN(CC)CC)cc2)nc1-c1ccc(Oc2ccc(Cl)cc2)cc1 |
| 47.8% |  |  |  | CCCCc1sc(-c2ccc(OCCCN3CCCC3)cc2)nc1-c1ccc(Oc2ccc(Cl)cc2)cc1 |
| 55.1% | 11.3% | 1580 nM |  | CCCCc1sc(-c2ccc(OCCN(CC)CC)cc2)nc1-c1ccc(Oc2ccc(Cl)cc2)cc1 |
| 58.9% |  | 1720 nM | 73.3% | CCCCc1sc(-c2ccc(OCCCN(CC)CC)cc2)nc1-c1ccc(Oc2ccc(Cl)cc2)cc1 |
| 59.2% | 3.1% | 1240 nM | 64.3% | CCCCc1sc(-c2ccc(OCCCN3CCN(C)CC3)cc2)nc1-c1ccc(Oc2ccc(Cl)cc2)cc1 |
| 53.9% | 4.9% | 1140 nM | 61.5% | CCCCc1nc(-c2ccc(Oc3ccc(Cl)cc3)cc2)sc1-c1ccc(OCC2CCCN(CC)C2)cc1 (stereo unspecified) |
| 60.9% |  | 550 nM |  | CCCCc1sc(Nc2ccc(OCCCN(CC)CC)cc2)nc1-c1ccc(Oc2ccc(Cl)cc2)cc1 |
| 0.2% |  |  |  | CCCCc1sc(-c2ccc(Oc3ccc(Cl)cc3)cc2)nc1-c1ccc(O)cc1 |
